Test results reported in ChEMBL document CHEMBL4689842, “EUbOPEN Chemogenomics Library wave 1” (2021).

How the values were obtained:
Fibroblast = assay: Multiplex assay against human fibroblast; format: toxicity, cell-based
Procedure, shortened: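 Live cells were stained at seeding with Hoechst33342, BioTracker Green Microtubule Cytoskeleton Dye, MitoTracker Red and Annexin V Alexa Fluor 680. Following compound addition, they were imaged on a CQ1 microscope at 37°C and 5% CO2 and gated by CellPathfinder machine learning into Hoechst high-intensity objects or normal cells, with normal cells split into healthy, pyknosed or fragmented nuclei and pyknosed cells into mitotic or apoptotic. Tubulin, mitochondrial-mass and membrane-permeability phenotypes are per cents of healthy-nucleus cells.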

U2OS = assay: Incucyte cell viability with U2OS; format: toxicity, cell-based; conditions: human, 10 µM, compound concentration 10 uM; note: filed as whole numbers so only -1 and 0 and 1 occur
[1] = 24 h, 10 µM, compound concentration 10 uM, replicate 1
[2] = 24 h, 10 µM, compound concentration 10 uM, replicate 2
[3] = 48 h, 1 µM, compound concentration 1 uM, replicate 1
[4] = 48 h, 1 µM, compound concentration 1 uM, replicate 2
[5] = 48 h, 10 µM, compound concentration 10 uM, replicate 1
[6] = 48 h, 10 µM, compound concentration 10 uM, replicate 2

CCCc1cc(C)[nH]c(=O)c1CNC(=O)c1cc(-c2ccc(N3CCN(C(C)C)CC3)nc2)cc2c1cnn2C(C)C
Population Apoptotic (%) (Fibroblast; [1]): 46% | Population Fragmented Nuclei (%) (Fibroblast; [1]): 21% | Population Healthy Nuclei (%) (Fibroblast; [1]): 43% | Population Hoechst High Intensity Objects (%) (Fibroblast; [1]): 25% | Population Membrane Permeable-Phenotype (%) (Fibroblast; [1]): 4% | Population Mitochondria Different-Phenotype (%) (Fibroblast; [1]): 37% | Population Mitotic Cells (%) (Fibroblast; [1]): 53% | Population Normal (%) (Fibroblast; [1]): 74% | Population Pyknosed Nuclei (%) (Fibroblast; [1]): 35% | Population Tubulin-Different-Phenotype (%) (Fibroblast; [1]): 59% | Total Cell Count (Fibroblast; [1]): 199 | Population Apoptotic (%) (Fibroblast; [2]): 91% | Population Fragmented Nuclei (%) (Fibroblast; [2]): 8% | Population Healthy Nuclei (%) (Fibroblast; [2]): 48% | Population Hoechst High Intensity Objects (%) (Fibroblast; [2]): 9% | Population Membrane Permeable-Phenotype (%) (Fibroblast; [2]): 85% | Population Mitochondria Different-Phenotype (%) (Fibroblast; [2]): 100% | Population Mitotic Cells (%) (Fibroblast; [2]): 8% | Population Normal (%) (Fibroblast; [2]): 90% | Population Pyknosed Nuclei (%) (Fibroblast; [2]): 42% | Population Tubulin-Different-Phenotype (%) (Fibroblast; [2]): 100% | Total Cell Count (Fibroblast; [2]): 60 | Population Apoptotic (%) (Fibroblast; [3]): 66% | Population Healthy Nuclei (%) (Fibroblast; [3]): 50% | Population Hoechst High Intensity Objects (%) (Fibroblast; [3]): 20% | Population Membrane Permeable-Phenotype (%) (Fibroblast; [3]): 7% | Population Mitochondria Different-Phenotype (%) (Fibroblast; [3]): 23% | Population Mitotic Cells (%) (Fibroblast; [3]): 33% | Population Normal (%) (Fibroblast; [3]): 79% | Population Pyknosed Nuclei (%) (Fibroblast; [3]): 15% | Population Tubulin-Different-Phenotype (%) (Fibroblast; [3]): 63% | Total Cell Count (Fibroblast; [3]): 96 | Population Apoptotic (%) (Fibroblast; [4]): 50% | Population Fragmented Nuclei (%) (Fibroblast; [4]): 34% | Population Healthy Nuclei (%) (Fibroblast; [4]): 63% | Population Hoechst High Intensity Objects (%) (Fibroblast; [4]): 10% | Population Membrane Permeable-Phenotype (%) (Fibroblast; [4]): 8% | Population Mitochondria Different-Phenotype (%) (Fibroblast; [4]): 10% | Population Mitotic Cells (%) (Fibroblast; [4]): 50% | Population Normal (%) (Fibroblast; [4]): 90% | Population Pyknosed Nuclei (%) (Fibroblast; [4]): 1% | Population Tubulin-Different-Phenotype (%) (Fibroblast; [4]): 73% | Total Cell Count (Fibroblast; [4]): 120 | Population Apoptotic (%) (Fibroblast; [5]): 77% | Population Fragmented Nuclei (%) (Fibroblast; [5]): 34% | Population Healthy Nuclei (%) (Fibroblast; [5]): 25% | Population Hoechst High Intensity Objects (%) (Fibroblast; [5]): 38% | Population Membrane Permeable-Phenotype (%) (Fibroblast; [5]): 5% | Population Mitochondria Different-Phenotype (%) (Fibroblast; [5]): 63% | Population Mitotic Cells (%) (Fibroblast; [5]): 22% | Population Normal (%) (Fibroblast; [5]): 61% | Population Pyknosed Nuclei (%) (Fibroblast; [5]): 40% | Population Tubulin-Different-Phenotype (%) (Fibroblast; [5]): 68% | Total Cell Count (Fibroblast; [5]): 124 | Population Apoptotic (%) (Fibroblast; [6]): 48% | Population Fragmented Nuclei (%) (Fibroblast; [6]): 22% | Population Healthy Nuclei (%) (Fibroblast; [6]): 41% | Population Hoechst High Intensity Objects (%) (Fibroblast; [6]): 54% | Population Membrane Permeable-Phenotype (%) (Fibroblast; [6]): 0% | Population Mitochondria Different-Phenotype (%) (Fibroblast; [6]): 42% | Population Mitotic Cells (%) (Fibroblast; [6]): 51% | Population Normal (%) (Fibroblast; [6]): 45% | Population Pyknosed Nuclei (%) (Fibroblast; [6]): 35% | Population Tubulin-Different-Phenotype (%) (Fibroblast; [6]): 63% | Total Cell Count (Fibroblast; [6]): 202 | Growth Rate (U2OS; 0 h, replicate number 2, timepoint 0 hours): 0 | Growth Rate (U2OS; 6 h, replicate number 1, timepoint 6 hours): 1 | Growth Rate (U2OS; 12 h, replicate number 1, timepoint 12 hours): 1 | Growth Rate (U2OS; 18 h, replicate number 1, timepoint 18 hours): 0 | Growth Rate (U2OS; 24 h, replicate number 1, timepoint 24 hours): 0 | Growth Rate (U2OS; 24 h, replicate number 2, timepoint 24 hours): 1
